Screening results from PubChem.
LEDGF integ inh: blocks HIV-1 LEDGF/p75-dependent DNA integration. TR-FRET IN-LEDGF/p75 DNA integration, Eu/Cy5. inhibition, % at 3.7 µM. hit rate 0.64% among 370,000. AID 743269;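 active means inhibition above the screen-wide mean plus 3 SD, cut at about 13% in these data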;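 further: signal is the Cy5 over europium emission ratio at 671 and 618 nm; 0% = plate median of compound wells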
rCAG binder: molecules binding r(CAG) RNA repeats. hit rate 1.3% among 370,000. r(CAG) RNA repeat, TO-PRO-1 dye displacement fluorescence. inhibition, % at 3 µM;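 active means inhibition above the plate cutoff, the mean of all test compounds on that plate plus 3 SD, cut at about 35% in these data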;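 further: 0% = DMSO alone and 100% = 100 µM mitoxantrone as full dye displacement; higher means more dye released from RNA so lower well fluorescence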
PRMT1 FP inh: blocks human protein arginine methyltransferase 1. recombinant PRMT1, activity-based probe fluorescence polarization. hit rate 1.3% among 370,000. Q99873. inhibition, % at 2.79 µM;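 active means inhibition above about 21% made by adding two undisclosed values, limit read from the data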
Target sequence (Q99873 whole entry, looked up): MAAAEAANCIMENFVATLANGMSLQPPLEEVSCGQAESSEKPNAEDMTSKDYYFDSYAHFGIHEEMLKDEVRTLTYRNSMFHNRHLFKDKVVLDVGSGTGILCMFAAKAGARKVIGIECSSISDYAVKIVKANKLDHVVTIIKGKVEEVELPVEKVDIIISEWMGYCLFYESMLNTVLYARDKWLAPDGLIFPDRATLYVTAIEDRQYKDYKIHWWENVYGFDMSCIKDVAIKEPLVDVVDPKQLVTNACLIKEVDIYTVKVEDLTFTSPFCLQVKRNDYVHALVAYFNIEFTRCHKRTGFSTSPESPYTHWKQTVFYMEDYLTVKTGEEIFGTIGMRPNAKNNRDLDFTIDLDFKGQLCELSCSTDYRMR
mABHD4 FP: ABHD4 (mouse) inhibition, primary FP screen; purified mABHD4, FP-Rh probe fluorescence polarization; inhibition, % at 8.92 µM; hit rate 0.54% among 370,000; AID 720543;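 active means inhibition exceeding the mean over every tested compound plus 3 SD, cut at about 30% in these data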;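 further: 0% = plate median of compound wells and 100% = S159A mutant with DMSO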
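Assay system: wild-type mouse ABHD4 protein; compound: single nominal dose of 8.92 µM, 0.89% DMSO final; schedule: 45 min + 60 min at 25 °C; measured by: FP readout, ex 525 nm / em 598 nm; evaluation: % inhibition of FP-Rh probe binding versus controls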
HTRA1 inhibitor: inhibitors of human serine peptidase HTRA1. Q92743. recombinant HTRA1, FP-rhodamine activity-based probe, fluorescence polarization. inhibition, % at 5.96 µM. hit rate 0.5% among 340,000. AID 504803; in the data active means inhibition above about 36%;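 further: 0% = enzyme with DMSO and 100% = wells lacking enzyme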
DAGLB inh: blocks human DAGLB lipase activity; HEK293T DAGLB membrane lysate, EnzChek fluorogenic substrate; inhibition, % at 5.17 µM; hit rate 0.059% among 340,000; in the data active means inhibition above about 34%;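 further: 0% = enzyme with vehicle and 100% = wells lacking enzyme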
The depositor's hits bear a star; . = not tested or not shown. Hits are enriched below; roughly 3.2% of the tested compounds scored in any of these assays.

SMILES	LEDGF integ inh	rCAG binder	PRMT1 FP inh	mABHD4 FP	HTRA1 inhibitor	DAGLB inh
COC(=O)C1=C(C(=O)OC)[C@@H]2N(C)c3ccc(OC)cc3[C@@]23C[C@@H](C(=O)OC)N(S(=O)(=O)c2ccc([N+](=O)[O-])cc2)C3=N1	2.2	5.3	-1.6	6.5	-4.6	8.2
CCCCCCCCN1[C@@H](CC(=O)OC)c2cc(F)ccc2S1(=O)=O	-0.3	-8.6	-2.8	-7.3	-17.9	-10.2
Cc1ccc2cc(C3CC(c4ccco4)=NN3C(=O)CCC(=O)O)c(Cl)nc2c1 (stereo unspecified)	2.5	3.2	2.9	5.6	-0.7	2.3
COc1ccc(OC)c(C(c2c(C)[nH][nH]c2=O)c2c(C)[nH][nH]c2=O)c1	0.4	4.6	-2.4	3.3	3.2	-0.3
O=C(Nc1cccc(-c2csc(Nc3ccc(Cl)cc3)n2)c1)c1cccc(C(F)(F)F)c1	-1.6	40.1*	-0.9	-6.5	13.3	-7.7
COc1ccc(OCCCC(=O)OC(C)C(=O)Nc2ccc(S(N)(=O)=O)cc2)cc1 (stereo unspecified)	34.6*	1.6	-2.4	-4.5	-3.2	1.4
Cc1cc2oc(=O)sc2cc1NS(=O)(=O)c1ccccc1	-9.2	9.8	91.7*	-15.5	5.4	5.7
CCCCCCCCCCCCCCCC[N+](C)(C)CCN(Cc1ccc(OC)cc1)c1ncccn1	.	.	.	.	52.4*	9.1
Cc1ccc(N=Cc2ccc(N(C)C)cc2)cc1	2.2	-3.1	-2.7	-7.3	-1.5	0.5
CC(=O)c1cccc(CN2CCCC(C(=O)Nc3cccc(-n4cccn4)c3)C2)c1 (stereo unspecified)	2.8	-1.0	21.6*	-10.9	1.4	-0.7
CC1(c2ccc([N+](=O)[O-])cc2)Nc2ccccc2S1 (stereo unspecified)	5.0	12.2	45.1*	11.4	14.7	-1.9
CN(C)S(=O)(=O)c1ccc(C(=O)NC(=O)CSc2ccccc2)cc1	7.6	-1.0	1.6	-5.0	1.5	-0.6
Cc1ccc(C)c(SCC(=O)Nc2oc(C)c3c(C)n[nH]c(=O)c23)c1	1.1	-1.7	22.0*	0.9	-1.4	2.0
COc1ccc(C(=O)NCc2ccc3c(c2)cc(C)n3C)cc1OC	-2.5	5.3	24.3*	16.7	12.2	1.1
O=C(NCCc1ccccc1)c1ccc2c(c1)N(Cc1ccccc1)C(=O)CS2=O (stereo unspecified)	-1.8	3.8	13.2	-6.2	-9.2	-0.3
O=S(=O)(Nc1ccccc1)c1ccc(NS(=O)(=O)c2c(F)cccc2F)cc1	0.4	6.5	-1.2	-2.7	-5.0	2.3
Cc1ccc(CN(C(=O)COc2ccc([N+](=O)[O-])cc2)C2CCS(=O)(=O)C2)o1 (stereo unspecified)	-1.1	-0.2	1.6	-1.7	-3.9	2.2
NNC(=O)C1C(O)CCC2CN3CCc4c([nH]c5ccccc45)C3CC21 (stereo unspecified)	8.0	2.0	22.0*	2.5	4.0	1.4
COCCn1c(C)cc(/C=C2\NC(=S)N(C)C2=O)c1C	1.7	1.1	22.1*	-2.7	7.8	1.4
COc1ccc(NS(=O)(=O)c2cccc(C(=O)NCc3ccccn3)c2)cc1	0.7	-0.9	1.1	-3.8	1.5	0.5
Cc1cc2oc(=O)sc2cc1NS(=O)(=O)c1cccc2cccnc12	0.3	12.8	53.6*	-9.2	10.9	7.5
O=C(Nc1ccc(Cl)cc1Cl)NC1CCN(S(=O)(=O)c2ccc(F)cc2)CC1	1.1	-2.7	7.4	-18.0	5.8	-4.9
O=C(Nc1ccc(S(=O)(=O)Nc2ncccn2)cc1)C1=COCCO1	3.0	6.8	21.9*	-6.3	0.2	0.2
O=C(CCCc1nc2ccccc2s1)Nc1ccccc1	0.4	-6.0	0.5	2.2	-9.4	0.1
Nc1cc(C(=O)O)c(N)c2c1C(=O)c1ccccc1C2=O	.	.	.	.	82.0*	23.7
SMILES	LEDGF integ inh	rCAG binder	PRMT1 FP inh	mABHD4 FP	HTRA1 inhibitor	DAGLB inh
O=C(O)C1(Nc2ccc([N+](=O)[O-])cc2[N+](=O)[O-])CCCC1	-0.2	1.0	23.0*	7.6	1.6	-1.8
O=P(O)(CCc1ccncc1)CN1CCCCC1	0.3	-1.3	-2.5	1.7	-4.6	-1.6
COc1cc(/C=C/C(=O)OCC(=O)NC(=O)NC(C)C)cc(S(=O)(=O)N2CCc3ccccc32)c1OC	3.2	4.1	-4.0	-38.3	-24.4	-2.6
CC(C)(C)c1cc(C(c2cccnc2)N2CCN(CCO)CC2)cc(C(C)(C)C)c1O (stereo unspecified)	-3.2	-9.2	22.4*	7.8	-14.9	6.8
Cc1nnc(SCC(=O)N(C)c2c(N)n(Cc3ccccc3)c(=O)[nH]c2=O)n1Cc1ccccc1	0.5	-3.9	1.8	1.4	-4.3	1.5
N#CC1(C#N)COC23CCCCC2C1(C#N)C(=N)O3 (stereo unspecified)	2.1	-8.1	22.1*	17.5	13.3	-0.8
CCOc1ccc(C(=O)NC(=S)N(Cc2ccccc2)Cc2ccccc2)cc1	10.3	2.6	-5.6	-0.3	-19.8	-4.8
O=C(Nc1ccc2c(c1)C(=O)OC2)c1ccc(Cl)cc1Cl	5.6	1.3	0.6	-1.7	2.8	-0.4
Cc1cc2nc(-c3cccc(Cl)c3)c(Cc3cccc(Cl)c3)n2c(C)c1Br	-1.5	34.5*	-2.9	-68.2	.	.
Cc1c(C(=O)OCc2ccccc2)[nH]c2c1C(=O)CC(c1ccco1)C2 (stereo unspecified)	.	.	.	.	-20.3	2.6
CCCCCC(=O)Nc1nc(C)c(-c2csc(Nc3ccc(Cl)cc3)n2)s1	-1.5	28.0	-1.5	-14.1	11.8	3.3
Nc1nc(=S)c2ncn(C3OC(CO)C(O)C3O)c2[nH]1 (stereo unspecified)	9.4	27.8	23.1*	13.5	-0.8	2.2
S=c1[nH]nc(-c2ccc3ccccc3n2)n1-c1ccccc1	-1.1	4.3	22.5*	2.6	5.1	2.1
COc1ccc(CN2C(=O)c3ccccc3C2c2nnnn2-c2ccc3c(c2)OCCO3)cc1 (stereo unspecified)	-1.9	3.8	0.7	0.5	.	.
Cc1nn(-c2ccccc2)c2c1C(c1ccc([N+](=O)[O-])cc1)N1C(=N2)C(=O)Nc2ccccc21 (stereo unspecified)	-1.9	15.4	0.4	-28.2	-63.2	8.2
O=C(O)CN1C(=O)c2ccc(Oc3ccc([N+](=O)[O-])cc3)cc2C1=O	-0.1	3.4	0.4	-3.9	0.2	1.0
CC(=O)Nc1cccc(/C(C)=N/Nc2nc3ccccc3s2)c1	3.2	5.6	-0.4	11.6	-11.3	3.9
O=c1[nH]c(Nc2ccccc2)cc2ccccc12	36.5*	-0.8	3.5	8.6	9.7	-9.8
CCOC(=O)c1sc2ccc(S(=O)(=O)N3CC(C)CC(C)C3)cc2c1N (stereo unspecified)	3.3	3.2	21.3*	5.1	-1.6	-8.4
CCc1cc(SC#N)ccc1N	-13.3	3.1	23.9*	6.7	-1.5	-1.2
CCCN(CCC)C(=O)c1ccc2c(c1)N(Cc1ccccc1)C(=O)CS2=O (stereo unspecified)	-0.4	-13.1	23.9*	-0.5	0.0	0.0
